# Measurements pooled from the literature.
# Each line is one published result; the experiments were not run side by side.
Structure (SMILES),test system,setting,Tmax
NCc1ccc(-c2nn(Cc3ccncc3)c3ccccc23)o1,"male CD-1 mouse, plasma","intraperitoneal, 30 mg/kg",19.8 min
Cc1ccc(CCC(=O)Nc2nnc(S(N)(=O)=O)s2)cc1,"male BALB/c mouse, plasma","oral, 20 mg/kg",10 min
OCc1ccc(-c2nn(Cc3ccccc3)c3ccccc23)o1,"male CD-1 mouse, plasma","intraperitoneal, 30 mg/kg",15 min
Cc1ccc(OCC(=O)N[C@@H](Cc2c[nH]c3ccccc23)C(=O)OC(C)C)cc1,"male Sprague-Dawley mouse, plasma","oral, 20 mg/kg",72 min
COc1cc(C2C3=C(COC3=O)N(CCO)c3cc4c(cc32)CCC4)cc(OC)c1OC (centres unmarked),"female C57BL/6 mouse, plasma","intraperitoneal, 50 mg/kg",60 min
CCOC(=O)c1c(NC(=O)CNC(C)C)sc2c1CCCCC2,"male mouse, plasma","intraperitoneal, 5 mg/kg, single dose",11.6 min
NCc1ccc(-c2nn(Cc3ccccc3)c3ccccc23)o1,"male CD-1 mouse, plasma","oral, 10 mg/kg",30 min
CN(C)C(=O)c1cc2cnc(Nc3ccc(-c4ccc5c(=O)cc(N6CCOCC6)oc5c4)cc3)nc2n1C1CCCC1,"BALB/c mouse, plasma","oral, 20 mg/kg",24 min
COCC(=O)N1CCc2[nH]c3c(Cl)c(Cl)ccc3c2[C@@H]1C,"C57BL/6 mouse, blood","intravenous, 1 mg/kg",5 min
Cc1nc2ccc(OCc3ccc(C(F)(F)F)cc3)cc2[nH]1,"male BALB/c mouse, plasma","oral, 10 mg/kg",15 min
COC1=CC(c2ccc[nH]2)=N/C1=C\c1[nH]c(Cc2ccc(OC(F)(F)F)cc2)cc1Cc1ccc(OC(F)(F)F)cc1,"male CD-1 mouse, plasma","oral, 40 mg/kg, single dose",240 min
Cc1[nH]c(C)c(S(=O)(=O)Nc2ccc(C(F)(F)F)c(Cl)c2)c1C(=O)N1CCC(F)(F)C1,"male CD-1 mouse, brain","intraperitoneal, 40 mg/kg",60 min
COC1=CC(c2ccc[nH]2)=N/C1=C\c1cc(Cc2ccc(OC(F)(F)F)cc2)c(C)[nH]1.Cl,"male CD-1 mouse, liver","oral, 40 mg/kg, single dose",1440 min
FC(F)(F)CN1CC(n2cc(Oc3ccn4nc(Cl)cc4n3)cn2)C1,"FVB mouse, blood","oral, single dose",30 min
